Measurements from ChEMBL document CHEMBL3779860, “A Designed Tryptophan- and Lysine/Arginine-Rich Antimicrobial Peptide with Therapeutic Potential for Clinical Antibiotic-Resistant Candida albicans Vaginitis” (J Med Chem, 2016).

Experiments:
Candida albicans [1] = assay: Antimicrobial activity against antibiotic resistant Candida albicans clinical isolate 08030809 assessed as clone count at 5 times MIC after 1 min by colony counting assay (reference value: 62 +/- 7 CFU); assay type: functional
Candida albicans [2] = assay: Antimicrobial activity against antibiotic resistant Candida albicans clinical isolate 08032815 compound treated in double distilled water measured after 36 hrs by disc diffusion method; assay type: functional; conditions: isolate 08032815, 36 h
In short: (§1)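 Salt-tolerance test: peptide at 2 mg/mL was prepared in sterile ddH2O, in 150 mM NaCl, or in PBS (150 mM NaCl, 2.7 mM KCl, 1.5 mM KH2PO4, 8 mM K2HPO4, pH 7.2). Anti-C. albicans activity was then assessed by inhibition zone on Sabouraud medium with 0.7% agar.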

Mus musculus [3] = assay: Antiinflammatory activity in antibiotic resistant Candida albicans clinical isolate 08030809 induced mouse vaginitis model assessed as reduction in IL-1beta secretion in vaginal tissue at 50 ug administered as intravaginal instillation measured on day 10 by ELISA; assay type: functional, Vagina
In short: (§2)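 Same estradiol-primed mouse model, infected intravaginally with C. albicans 08030809 and treated by intravaginal instillation (20 µL/mouse). Vaginal canals excised on day 10 of treatment and homogenised in 0.9% NaCl. Supernatant taken after 2,000 g for 15 min. TNF-α, IL-6, IL-1β and IL-10 measured by ELISA. Mean ± SE of three independent experiments; unpaired t-test versus vehicle.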

Candida albicans [4] = assay: Antimicrobial activity against antibiotic resistant Candida albicans clinical isolate 08032815 compound treated in NaCl solution measured after 36 hrs by disc diffusion method; assay type: functional; conditions: isolate 08032815, 36 h; in short: as §1
Candida albicans [5] = assay: Antimicrobial activity against antibiotic resistant Candida albicans clinical isolate 08030809 compound treated in double distilled water measured after 36 hrs by disc diffusion method; assay type: functional; conditions: isolate 08030809, 36 h; in short: as §1
Candida albicans [6] = assay: Antimicrobial activity against antibiotic resistant Candida albicans clinical isolate 08030809 assessed as clone count at 5 times MIC after 30 mins by colony counting assay (reference value: 156 +/- 16 CFU); assay type: functional
Candida albicans [7] = assay: Antimicrobial activity against antibiotic resistant Candida albicans clinical isolate 08022710 after 16 hrs by broth dilution method; assay type: functional; conditions: isolate 08022710, 16 h
In short: (§3)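 Broth microdilution in Sabouraud liquid medium. Samples are stocks in 0.9% NaCl, 10 µL added to 90 µL broth plus 100 µL of 2 × 10^5 CFU/mL yeast suspension. Incubated 16 h at 28°C, growth read by A600. MIC is the lowest concentration completely inhibiting growth; mean of three independent experiments.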

Mus musculus [8] = assay: Antiinflammatory activity in antibiotic resistant Candida albicans clinical isolate 08030809 induced mouse vaginitis model assessed as microabscess number in vaginal tissue at 50 ug administered as intravaginal instillation measured on day 6 by hematoxylin-eosin staining based microscopic method (reference value: 61); assay type: functional, Vagina
In short: (§4)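 Mice given weekly subcutaneous estradiol valerate (0.5 mg in 0.1 mL vegetable oil) 72 h before infection. Infected intravaginally with 20 µL of 10^7 CFU/mL C. albicans 08030809. Intravaginal instillation of 20 µL daily for 16 days. Vaginal canals excised after lavage, formalin-fixed, paraffin-embedded, HE-stained. Microabscesses counted per high-power field over 6 fields per section, three independent experiments.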

Candida albicans [9] = assay: Antimicrobial activity against antibiotic resistant Candida albicans clinical isolate 08030809 assessed as clone count at 10 times MIC after 10 mins by colony counting assay (reference value: 102 +/- 11 CFU); assay type: functional
Mus musculus [10] = assay: Antiinflammatory activity in antibiotic resistant Candida albicans clinical isolate 08030809 induced mouse vaginitis model assessed as microabscess number in vaginal tissue at 20 ug administered as intravaginal instillation measured on day 6 by hematoxylin-eosin staining based microscopic method (reference value: 61); assay type: functional, Vagina; in short: as §4
Bacillus subtilis = assay: Antimicrobial activity against Bacillus subtilis assessed as inhibition of […] growth after 16 hrs by broth dilution method; assay type: functional
In short: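 Broth dilution in LB broth; 100 µL of 2 × 10^5 CFU/mL bacterial suspension plus 10 µL sample (stock series in 0.9% NaCl) in 90 µL broth, 37°C for 16 h. Growth read as A600; MIC is the lowest concentration completely inhibiting growth. Mean of three independent experiments run in duplicate.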

Mus musculus [11] = assay: Antiinflammatory activity in antibiotic resistant Candida albicans clinical isolate 08030809 induced mouse vaginitis model assessed as microabscess number in vaginal tissue at 20 ug administered as intravaginal instillation measured after 16 days by hematoxylin-eosin staining based microscopic method (reference value: 61); assay type: functional, Vagina; in short: as §4
Candida albicans [12] = assay: Antimicrobial activity against antibiotic resistant Candida albicans clinical isolate 08030809 assessed as clone count at 5 times MIC after 12 hrs by colony counting assay (reference value: 54153 +/- 8769 CFU); assay type: functional
Mus musculus [13] = assay: Antiinflammatory activity in antibiotic resistant Candida albicans clinical isolate 08030809 induced mouse vaginitis model assessed as reduction in IL-6 secretion in vaginal tissue at 50 ug administered as intravaginal instillation measured on day 10 by ELISA; assay type: functional, Vagina; in short: as §2
Candida albicans [14] = assay: Antimicrobial activity against antibiotic resistant Candida albicans clinical isolate 08030809 in mouse vaginitis model assessed as colony count in lavage liquid of vagina at 20 ug administered as intravaginal instillation measured on day 16; assay type: functional
Candida albicans [15] = assay: Antimicrobial activity against antibiotic resistant Candida albicans clinical isolate 08030102 after 16 hrs by broth dilution method; assay type: functional; conditions: isolate 08030102, 16 h; in short: as §3
Candida albicans [16] = assay: Antimicrobial activity against antibiotic resistant Candida albicans clinical isolate 08030809 assessed as clone count at 5 times MIC after 10 mins by colony counting assay (reference value: 102 +/- 11 CFU); assay type: functional
Candida albicans [17] = assay: Antimicrobial activity against antibiotic resistant Candida albicans clinical isolate 08032821 compound treated in PBS solution measured after 36 hrs by disc diffusion method; assay type: functional; conditions: isolate 08032821, 36 h; in short: as §1
Candida albicans [18] = assay: Antimicrobial activity against antibiotic resistant Candida albicans clinical isolate 08030809 assessed as clone count at 10 times MIC after 12 hrs by colony counting assay (reference value: 54153 +/- 8769 CFU); assay type: functional
Candida albicans [19] = assay: Antimicrobial activity against antibiotic resistant Candida albicans clinical isolate 08030809 in mouse vaginitis model assessed as decrease in colony count in lavage liquid of vagina at 20 ug administered as intravaginal instillation measured on day 6; assay type: functional
Candida albicans [20] = assay: Antimicrobial activity against antibiotic resistant Candida albicans clinical isolate 08032815 compound treated in PBS solution measured after 36 hrs by disc diffusion method; assay type: functional; conditions: isolate 08032815, 36 h; in short: as §1
Candida albicans [21] = assay: Antimicrobial activity against antibiotic resistant Candida albicans clinical isolate 08032710 compound treated in double distilled water measured after 36 hrs by disc diffusion method; assay type: functional; conditions: isolate 08032710, 36 h; in short: as §1
Candida albicans [22] = assay: Antimicrobial activity against antibiotic resistant Candida albicans clinical isolate 08030809 assessed as clone count at MIC after 10 mins by colony counting assay (reference value: 102 +/- 11 CFU); assay type: functional
Candida albicans [23] = assay: Antimicrobial activity against antibiotic resistant Candida albicans clinical isolate 08032710 compound treated in PBS solution measured after 36 hrs by disc diffusion method; assay type: functional; conditions: isolate 08032710, 36 h; in short: as §1
Candida albicans [24] = assay: Antimicrobial activity against antibiotic resistant Candida albicans clinical isolate 08030809 in mouse vaginitis model assessed as colony count in lavage liquid of vagina at 50 ug administered as intravaginal instillation measured on day 16; assay type: functional

## H-VKRWKKWRWKWKKWV-NH2
Candida albicans [1]
  Activity: 10 CFU
Candida albicans [2]
  MIC: 2.79 µg/mL
Mus musculus [3]
  inhibition (INH): 63%
Candida albicans [4]
  MIC: 2.79 µg/mL
Candida albicans [5]
  MIC: 1.4 µg/mL
Candida albicans [6]
  Activity: 0 CFU
Candida albicans [7]
  MIC: 4.69 µg/mL
Mus musculus [8]
  Activity: 7
Candida albicans [9]
  Activity: 4 CFU
Mus musculus [10]
  Activity: 16
Bacillus subtilis
  MIC: 1.17 µg/mL
Mus musculus [11]
  Activity: <3
Candida albicans [12]
  Activity: 0 CFU
Mus musculus [13]
  inhibition (INH): 57%
Candida albicans [14]
  Activity: 5.4 ×10³ CFU/ml
Candida albicans [15]
  MIC: 3.13 µg/mL
Candida albicans [16]
  Activity: 9 CFU
Candida albicans [17]
  MIC: 2.65 µg/mL
Candida albicans [18]
  Activity: 0 CFU
Candida albicans [19]
  inhibition (INH): 22%
Candida albicans [20]
  MIC: 2.79 µg/mL
Candida albicans [21]
  MIC: 2.79 µg/mL
Candida albicans [22]
  Activity: 15 CFU
Candida albicans [23]
  MIC: 2.79 µg/mL
Candida albicans [24]
  Activity: 2.9 ×10³ CFU/ml
